Data published in ChEMBL document CHEMBL2321744 (J Med Chem, 2013).
Active and inactive are the calls of the source. The calls are words filed in the database; no cut-off is given here.

Experiments:
Phospholipase D1 = target: T1, Phospholipase D1 (Homo sapiens, UniProt Q13393); assay: Inhibition of PLD1 in human Calu-1 cells assessed as deuterated 1-butanol incorporation pretreated for 5 mins prior to substrate addition measured after 30 mins by mass spectrometry
T1 sequence (Q13393 whole entry): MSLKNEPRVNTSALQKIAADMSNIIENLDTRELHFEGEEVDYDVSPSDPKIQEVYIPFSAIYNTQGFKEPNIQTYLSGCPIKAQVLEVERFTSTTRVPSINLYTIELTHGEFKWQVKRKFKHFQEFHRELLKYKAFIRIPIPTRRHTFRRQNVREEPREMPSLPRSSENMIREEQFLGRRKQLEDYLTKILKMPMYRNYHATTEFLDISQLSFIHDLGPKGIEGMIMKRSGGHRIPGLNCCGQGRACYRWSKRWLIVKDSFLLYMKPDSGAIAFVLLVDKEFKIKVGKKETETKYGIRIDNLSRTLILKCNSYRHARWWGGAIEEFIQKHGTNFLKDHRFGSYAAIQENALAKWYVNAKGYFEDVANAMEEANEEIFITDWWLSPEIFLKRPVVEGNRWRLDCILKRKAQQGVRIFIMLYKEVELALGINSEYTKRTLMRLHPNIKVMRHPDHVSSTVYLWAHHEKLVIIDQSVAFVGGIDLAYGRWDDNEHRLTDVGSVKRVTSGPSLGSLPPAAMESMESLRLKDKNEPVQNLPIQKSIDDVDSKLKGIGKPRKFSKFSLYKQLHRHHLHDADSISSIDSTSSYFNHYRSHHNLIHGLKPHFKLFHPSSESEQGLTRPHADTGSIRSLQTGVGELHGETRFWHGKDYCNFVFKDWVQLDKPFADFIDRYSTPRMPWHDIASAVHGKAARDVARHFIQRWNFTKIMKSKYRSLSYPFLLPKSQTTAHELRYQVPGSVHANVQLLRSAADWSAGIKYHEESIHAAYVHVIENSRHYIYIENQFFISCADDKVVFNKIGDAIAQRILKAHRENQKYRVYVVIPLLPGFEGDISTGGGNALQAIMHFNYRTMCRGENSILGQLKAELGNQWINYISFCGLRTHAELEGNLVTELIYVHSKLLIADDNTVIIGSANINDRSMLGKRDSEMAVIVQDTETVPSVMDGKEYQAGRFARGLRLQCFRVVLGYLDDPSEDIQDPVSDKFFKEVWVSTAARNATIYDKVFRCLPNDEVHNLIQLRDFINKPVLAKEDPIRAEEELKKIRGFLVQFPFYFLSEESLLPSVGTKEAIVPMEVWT

Phospholipase D2 [1] = target: T2, Phospholipase D2 (Homo sapiens, UniProt O14939); assay: Inhibition of GFP-tagged PLD2 in human HEK293 cells assessed as deuterated 1-butanol incorporation pretreated for 5 mins prior to substrate addition measured after 30 mins by mass spectrometry
T2 sequence (O14939 whole entry): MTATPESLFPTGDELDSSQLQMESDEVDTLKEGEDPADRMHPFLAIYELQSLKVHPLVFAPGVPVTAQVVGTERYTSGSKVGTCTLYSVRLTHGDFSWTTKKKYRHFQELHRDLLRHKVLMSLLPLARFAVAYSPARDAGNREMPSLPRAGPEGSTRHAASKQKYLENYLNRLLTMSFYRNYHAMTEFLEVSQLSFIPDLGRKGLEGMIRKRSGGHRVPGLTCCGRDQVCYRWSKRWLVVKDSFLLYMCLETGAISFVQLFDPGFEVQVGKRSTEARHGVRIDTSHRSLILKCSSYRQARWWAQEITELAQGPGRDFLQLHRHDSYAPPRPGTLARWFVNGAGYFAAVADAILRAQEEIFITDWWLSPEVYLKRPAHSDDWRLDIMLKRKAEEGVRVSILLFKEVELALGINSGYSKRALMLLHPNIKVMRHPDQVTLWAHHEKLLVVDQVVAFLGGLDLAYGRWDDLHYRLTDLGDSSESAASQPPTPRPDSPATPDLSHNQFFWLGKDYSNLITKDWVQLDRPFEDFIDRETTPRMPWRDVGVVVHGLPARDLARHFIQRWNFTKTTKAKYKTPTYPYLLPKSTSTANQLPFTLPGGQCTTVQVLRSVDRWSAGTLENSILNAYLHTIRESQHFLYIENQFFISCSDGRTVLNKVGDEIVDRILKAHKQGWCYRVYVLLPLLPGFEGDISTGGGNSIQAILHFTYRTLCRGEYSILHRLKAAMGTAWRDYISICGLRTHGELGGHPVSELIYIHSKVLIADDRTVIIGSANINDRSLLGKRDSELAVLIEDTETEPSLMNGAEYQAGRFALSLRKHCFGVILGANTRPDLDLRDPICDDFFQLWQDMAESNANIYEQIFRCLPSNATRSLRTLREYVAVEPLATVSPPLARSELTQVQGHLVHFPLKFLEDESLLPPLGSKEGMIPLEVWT

[2] = Cytotoxicity against human U87MG cells assessed as cell viability up to 10 uM by WST-1 assay in presence of 10% FBS relative to control; assay type: cell-based; conditions: u-87mg atcc
Procedure, shortened: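 U87-MG cells in 10% FBS were exposed to compound at concentrations up to 10 μM. Viability was compared with DMSO vehicle.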

hERG (KCNH2) = hERG (KCNH2) (Homo sapiens, UniProt Q12809); assay: Inhibition of human ERG at 10 uM by radioligand binding assay
Chain of hERG (KCNH2) (Q12809 whole entry): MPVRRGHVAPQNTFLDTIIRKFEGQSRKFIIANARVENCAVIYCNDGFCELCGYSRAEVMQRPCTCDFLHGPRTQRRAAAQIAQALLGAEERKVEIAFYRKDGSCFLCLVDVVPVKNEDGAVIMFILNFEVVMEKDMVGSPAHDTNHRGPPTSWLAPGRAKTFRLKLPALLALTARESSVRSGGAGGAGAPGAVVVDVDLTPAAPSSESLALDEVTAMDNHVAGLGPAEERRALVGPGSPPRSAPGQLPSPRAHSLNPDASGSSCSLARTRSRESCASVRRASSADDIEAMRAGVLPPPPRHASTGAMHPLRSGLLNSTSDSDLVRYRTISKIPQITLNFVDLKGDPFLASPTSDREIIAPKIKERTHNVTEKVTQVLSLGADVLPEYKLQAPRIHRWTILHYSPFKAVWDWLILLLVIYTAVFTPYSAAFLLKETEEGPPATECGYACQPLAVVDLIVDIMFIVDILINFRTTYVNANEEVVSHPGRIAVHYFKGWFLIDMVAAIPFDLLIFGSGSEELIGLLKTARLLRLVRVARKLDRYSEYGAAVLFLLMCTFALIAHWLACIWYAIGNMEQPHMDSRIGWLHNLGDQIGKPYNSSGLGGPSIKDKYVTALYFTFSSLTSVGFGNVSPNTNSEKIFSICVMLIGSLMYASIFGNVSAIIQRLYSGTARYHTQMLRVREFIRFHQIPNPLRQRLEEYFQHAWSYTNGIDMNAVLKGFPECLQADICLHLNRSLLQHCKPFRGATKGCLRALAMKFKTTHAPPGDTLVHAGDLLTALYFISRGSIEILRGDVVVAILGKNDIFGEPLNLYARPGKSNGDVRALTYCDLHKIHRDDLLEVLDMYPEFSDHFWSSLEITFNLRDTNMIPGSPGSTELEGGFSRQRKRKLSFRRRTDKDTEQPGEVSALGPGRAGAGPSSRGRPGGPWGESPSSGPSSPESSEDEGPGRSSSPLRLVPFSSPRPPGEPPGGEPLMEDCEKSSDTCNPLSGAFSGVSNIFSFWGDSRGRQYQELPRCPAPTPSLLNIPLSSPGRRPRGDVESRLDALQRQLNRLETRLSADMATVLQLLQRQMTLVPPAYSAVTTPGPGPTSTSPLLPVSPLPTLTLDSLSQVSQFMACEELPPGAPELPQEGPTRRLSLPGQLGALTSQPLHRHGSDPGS

[3] = Stability of the compound in PBS buffer up to 48 hrs; assay type: physicochemical
[4] = Solubility of the compound in PBS buffer; assay type: physicochemical
U-87 MG = assay: Increase in caspase 3/7 activation in human U87MG cells after 6 to 72 hrs under serum free conditions; assay type: functional, cell-based; conditions: U-87MG ATCC
Phospholipase D2 [5] = target: T2, Phospholipase D2; conditions: U-87MG ATCC
in vivo [6] = conditions: black6 (printed 'balck6'), mouse, lung, ip, 10 mg/kg
in vivo [7] = conditions: black6 (printed 'balck6'), mouse, brain, ip, 10 mg/kg

Row | SMILES | IC50 (Phospholipase D1) [µM] | IC50 (Phospholipase D2 [1]) [µM] | further results
1 | C[C@H](CN1CCC2(CC1)C(=O)NCN2c1cccc(F)c1)NC(=O)c1ccc(F)c(F)c1 | 1.4 | 3.45 | 
2 | O=C(NCCN1CCC2(CC1)C(=O)NCN2c1cccc(F)c1)c1ccc(F)cc1 |  | 0.35 | 
3 | C[C@H](CN1CCC2(CC1)C(=O)NCN2c1cccc(F)c1)NC(=O)c1ccc(F)cc1 | 0.76 | 1.06 | 
4 | C[C@@H](CN1CCC2(CC1)C(=O)NCN2c1cccc(F)c1)NC(=O)c1ccc(F)cc1 | 0.02 | 0.035 | 
5 | O=C(NCCN1CCC2(CC1)C(=O)NCN2c1cccc(F)c1)c1ccc(Br)cc1 | 1.54 | 0.2 | 
6 | Cc1cccc(N2CNC(=O)C23CCN(C[C@H](C)NC(=O)c2ccc(Br)cc2)CC3)c1 |  |  | Activity [2]: Non-toxic; inhibition at 10 µM (hERG (KCNH2)): > 50%; Stability [3]: Stable; solubility [4]: soluble; Activity (U-87 MG): Active
7 | C[C@@H](CN1CCC2(CC1)C(=O)NCN2c1cccc(F)c1)NC(=O)c1ccc(F)c(F)c1 | 0.086 | 0.12 | 
8 | O=C(NCCN1CCC2(CC1)C(=O)NCN2c1cccc(F)c1)c1ccc(F)c(F)c1 |  |  | Activity [2]: Non-toxic; inhibition (Phospholipase D2 [5]): Dose-dependent effect; AUC at 6 h (in vivo [6]): 4.61 µM·h; AUC at 6 h (in vivo [7]): 0.08 µM·h; Stability [3]: Stable; solubility [4]: soluble
9 | C[C@H](CN1CCC2(CC1)C(=O)NCN2c1cccc(F)c1)NC(=O)c1ccc(Br)cc1 |  | 0.8 | 
